# Data as given in ChEMBL document CHEMBL4811317, “Inhibitory activities of anthraquinone and xanthone derivatives against transthyretin amyloidogenesis” (Bioorg Med Chem, 2021).
# Active and inactive are the calls of the source. The rule behind the calls is not given here.
# Tested on: not listed separately
# Assay: Cmax in Sprague-Dawley rat at 1 mg/kg, po measured up to 8 hrs by LC-MS/MS analysis
# Assay type: ADME, organism-based
# Set-up: route oral, dose 1 mg/kg, time <=8
# Settings: in vivo
# Method in brief: (§1)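 Male Sprague Dawley rats (7 weeks old, n = 2) given compound in 10% DMSO/0.1 M phosphate pH 8.5, i.v. or p.o. Caudal-vein blood at 5 min (i.v.), 15, 30 min, 1, 2, 4, 8 h; plasma precipitated with acetonitrile/IS, LC-MS/MS. Non-compartmental analysis; bioavailability = AUC∞(p.o.)/AUC∞(i.v.).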
row,SMILES,Cmax [ng/mL]
1,Cc1cc(C(=O)O)cc2c(=O)c3ccccc3oc12,476
2,O=C(O)c1cc(Cl)c2oc3ccccc3c(=O)c2c1,1120

# Tested on: not listed separately
# Assay: AUC infinity in Sprague-Dawley rat at 1 mg/kg, po measured up to 8 hrs by LC-MS/MS analysis
# Assay type: ADME, organism-based
# Set-up: route oral, dose 1 mg/kg, time <=8
# Settings: in vivo
row,SMILES,AUC(0-inf) [ng·h/mL]
1,Cc1cc(C(=O)O)cc2c(=O)c3ccccc3oc12,2620
2,O=C(O)c1cc(Cl)c2oc3ccccc3c(=O)c2c1,9190

# Tested on: not listed separately
# Assay: Elimination half life in Sprague-Dawley rat at 1 mg/kg, iv measured up to 8 hrs by LC-MS/MS analysis
# Assay type: ADME, organism-based
# Settings: in vivo, read-out: beta t1/2 (converted)
# Method in brief: as §1
row,SMILES,half-life [min]
1,Cc1cc(C(=O)O)cc2c(=O)c3ccccc3oc12,144
2,O=C(O)c1cc(Cl)c2oc3ccccc3c(=O)c2c1,102

# Biological target: Transthyretin (Homo sapiens) (UniProt P02766)
# Assay: Binding affinity to TTR V30M mutant (unknown origin) expressed in Escherichia coli by isothermal titration calorimetry
# Settings: not given
row,SMILES,Activity
1,Cc1cc(C(=O)O)cc2c(=O)c3ccccc3oc12,Active
2,O=C(O)c1cc(Cl)c2oc3ccccc3c(=O)c2c1,Active

# Tested on: not listed separately
# Assay: Bioavailability in Sprague-Dawley rat at 1 mg/kg, iv measured up to 8 hrs by LC-MS/MS analysis
# Assay type: ADME, organism-based
# Settings: in vivo
# Method in brief: as §1
row,SMILES,bioavailability [%]
1,Cc1cc(C(=O)O)cc2c(=O)c3ccccc3oc12,34.9
2,O=C(O)c1cc(Cl)c2oc3ccccc3c(=O)c2c1,69.8

# Tested on: not listed separately
# Assay: AUC infinity in Sprague-Dawley rat at 1 mg/kg, iv measured up to 8 hrs by LC-MS/MS analysis
# Assay type: ADME, organism-based
# Set-up: route intravenous, dose 1 mg/kg, time <=8
# Settings: in vivo
row,SMILES,AUC(0-inf) [ng·h/mL]
1,Cc1cc(C(=O)O)cc2c(=O)c3ccccc3oc12,7520
2,O=C(O)c1cc(Cl)c2oc3ccccc3c(=O)c2c1,13200

# Tested on: not listed separately
# Assay: Metabolic stability in Sprague-Dawley rat liver microsomes assessed as residual rate at 1 uM measured after 30 mins by LC-MS/MS analysis
# Assay type: ADME, Microsome
# Settings: read-out: Stabilty
row,SMILES,"remaining at 0.5 h, 1 µM [%]"
1,Cc1cc(C(=O)O)cc2c(=O)c3ccccc3oc12,88
2,O=C(O)c1cc(Cl)c2oc3ccccc3c(=O)c2c1,88

# Tested on: not listed separately
# Assay: Aqueous solubility of the compound in pH 1.2 JP1 fluid measured after 4 hrs ny HPLC-UV analysis
# Assay type: physicochemical
# Settings: not given
# Method in brief: (§2)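 Test compound diluted from 10 mM DMSO stock 2:165 into JP 1st fluid (pH 1.2) or JP 2nd fluid (pH 6.8); mixed 4 h at 37 °C with rotation at 1000 rpm, then filtered through 0.45 μm PVDF by centrifugation. At least two technical replicates.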
row,SMILES,solubility at 4 h [µM]
1,Cc1cc(C(=O)O)cc2c(=O)c3ccccc3oc12,2
2,O=C(O)c1cc(Cl)c2oc3ccccc3c(=O)c2c1,2.9

# Tested on: not listed separately
# Assay: Permeability of the compound at 10 uM measured after 4 hrs by PAMPA based LC-MS analysis
# Assay type: ADME
# Settings: read-out: permeability
# Method in brief: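 PAMPA on pre-coated plates: donor 10 μM compound in 5% DMSO/0.1 M phosphate pH 6.4, acceptor 5% DMSO/0.1 M phosphate pH 7.4; 4 h at 37 °C without agitation. Donor, acceptor and initial donor solutions quantified by LC-MS/MS; recovery above 90%. Antipyrine, metoprolol, sulfasalazine as references. At least two technical replicates.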
row,SMILES,"Papp at 4 h, 10 µM [×10⁻⁶ cm/s]"
1,Cc1cc(C(=O)O)cc2c(=O)c3ccccc3oc12,18
2,O=C(O)c1cc(Cl)c2oc3ccccc3c(=O)c2c1,17

# Tested on: not listed separately
# Assay: Volume of distribution at steady state in Sprague-Dawley rat at 1 mg/kg, iv measured up to 8 hrs by LC-MS/MS analysis
# Assay type: ADME, organism-based
# Settings: in vivo, read-out: Vdss
# Method in brief: as §1
row,SMILES,Vd [L/kg]
1,Cc1cc(C(=O)O)cc2c(=O)c3ccccc3oc12,0.148
2,O=C(O)c1cc(Cl)c2oc3ccccc3c(=O)c2c1,0.164

# Tested on: not listed separately
# Assay: Metabolic stability in Sprague-Dawley rat liver microsomes assessed as residual rate at 1 uM preincubated for 5 mins followed by NADPH addition and measured after 30 mins by LC-MS/MS analysis
# Assay type: ADME, Microsome
# Settings: time 35 min, read-out: Stabilty
# Method in brief: (§3)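 Rat liver microsomes 0.2 mg/mL with 1 μM compound, 1 mM EDTA, 0.1 M phosphate pH 7.4; 5 min preincubation, then 1 mM NADPH (final) added, 30 min at 37 °C, 60 rpm. Quenched in cold acetonitrile/internal standard, supernatant by LC-MS/MS against time zero. CLint scaled with 44.8 mg protein/g liver, 40.0 g liver/kg. At least two technical replicates.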
row,SMILES,"remaining at 0.5 h, 1 µM [%]"
1,Cc1cc(C(=O)O)cc2c(=O)c3ccccc3oc12,88
2,O=C(O)c1cc(Cl)c2oc3ccccc3c(=O)c2c1,88

# Tested on: not listed separately
# Assay: Cmax in Sprague-Dawley rat at 1 mg/kg, iv measured up to 8 hrs by LC-MS/MS analysis
# Assay type: ADME, organism-based
# Set-up: route intravenous, dose 1 mg/kg, time <=8
# Settings: in vivo
# Method in brief: as §1
row,SMILES,Cmax [ng/mL]
1,Cc1cc(C(=O)O)cc2c(=O)c3ccccc3oc12,19200
2,O=C(O)c1cc(Cl)c2oc3ccccc3c(=O)c2c1,8650

# Tested on: not listed separately
# Assay: Tmax in Sprague-Dawley rat at 1 mg/kg, po measured up to 8 hrs by LC-MS/MS analysis
# Assay type: ADME, organism-based
# Settings: in vivo
# Method in brief: as §1
row,SMILES,Tmax [h]
1,Cc1cc(C(=O)O)cc2c(=O)c3ccccc3oc12,0.25
2,O=C(O)c1cc(Cl)c2oc3ccccc3c(=O)c2c1,2

# Biological target: Transthyretin (Homo sapiens, UniProt P02766, V50M)
# Assay: Inhibition of acid-mediated aggregation of TTR V30M mutant (unknown origin) expressed in Escherichia coli pretreated for 30 mins at pH 7 followed by protein dilution in acetate buffer and further incubated for 96 hrs at pH 4.6 by thioflavin-T fluorescence assay
# Settings: not given
row,SMILES,IC50 [µM]
1,Cc1cc(C(=O)O)c2c(c1)C(=O)c1ccccc1C2=O,45
2,Oc1ccc(O)c2c(O)c3ccccc3c(O)c12,> 100
3,O=C(O)c1cc(F)c2c(c1)C(=O)c1ccccc1C2=O,24
4,Cc1cc(C(=O)O)cc2c(=O)c3ccccc3oc12,6.5
5,O=C(O)c1ccc2c(c1)C(=O)c1cccc(O)c1C2=O,50
6,O=C(O)c1ccc2c(c1)C(=O)c1ccccc1C2=O,28
7,O=C(O)c1cc(Cl)c2c(c1)C(=O)c1ccccc1C2=O,12
8,O=C(O)c1ccc2oc3ccccc3c(=O)c2c1,22
9,O=C(O)c1ccc2oc3cc(Cl)ccc3c(=O)c2c1,> 100
10,CCOc1cccc2c1C(=O)c1ccc(C(=O)O)cc1C2=O,22
11,O=C1c2cccc(O)c2C(=O)c2c(O)cccc21 [DANTHRON],> 100
12,Nc1c(O)c(S(=O)(=O)O)c(O)c2c1C(=O)c1ccccc1C2=O,11
13,O=C(O)c1ccc2c(=O)c3c(Cl)cccc3oc2c1,10
14,Nc1ccc(O)c2c1C(=O)c1c(O)c(S(=O)(=O)O)cc(N)c1C2=O,> 100
15,O=C(O)c1cc(O)c2c(c1)C(=O)c1cccc(O)c1C2=O [RHEIN],12
16,O=C1c2cccc(O)c2C(=O)c2cccc(O)c21 [ANTHRARUFIN],> 100
17,O=C(O)c1cc(Cl)c2oc3c(Cl)cccc3c(=O)c2c1,9.1
18,O=C(O)c1ccc2c(=O)c3cccc(Cl)c3oc2c1,7.7
19,Cc1cc(O)c2c(c1)C(=O)c1cc(O)cc(O)c1C2=O [EMODIN],> 100
20,O=C1c2cccc(O)c2C(=O)c2c(O)cc(CO)cc21 [ALOE-EMODIN],> 100
21,CC(=O)Oc1cccc2c1C(=O)c1ccc(C(=O)O)cc1C2=O,10
22,O=C(O)c1ccc2c(=O)c3ccc(Cl)cc3oc2c1,13

row,SMILES,IC50 [µM]
1,O=C(O)c1cc(C(=O)O)c2c(c1)C(=O)c1ccccc1C2=O,> 100
2,O=C(O)c1ccc2oc3cccc(Cl)c3c(=O)c2c1,13
3,O=C1c2ccccc2C(=O)c2c(O)c(O)cc(O)c21 [PURPURIN],12
4,O=C(O)c1ccc2c(c1)C(=O)c1c(Cl)c(Cl)c(Cl)c(Cl)c1C2=O,21
5,O=C(O)c1ccc2c(=O)c3cc(Cl)ccc3oc2c1,10
6,O=C1c2ccc(O)c(O)c2C(=O)c2c(O)ccc(O)c21 [QUINALIZARIN],> 100
7,Cc1cc(O)c2c(c1)C(=O)c1cccc(O)c1C2=O [CHRYSOPHANOL],> 100
8,Cc1ccc2oc3ccccc3c(=O)c2c1,> 100
9,COc1cc(O)c2c(c1)C(=O)c1cc(C)cc(O)c1C2=O [PHYSCION],> 100
10,O=C(O)c1ccc2c(=O)c3ccccc3oc2c1,19
11,Cc1ccc2c(=O)c3ccccc3oc2c1,> 100
12,O=C1c2ccccc2C(=O)c2c1ccc(O)c2O [ATHRAQUINONES A],> 100
13,O=C(O)c1cc(Cl)c2oc3ccccc3c(=O)c2c1,6.7
14,CC(=O)Oc1cccc2c1C(=O)c1c(OC(C)=O)cc(C(=O)O)cc1C2=O [DIACEREIN],5.4
15,COc1cccc2c1C(=O)c1c(O)c3c(c(O)c1C2=O)C[C@@](O)(C(C)=O)C[C@@H]3O[C@H]1C[C@H](N)[C@H](O)[C@H](C)O1 [DAUNORUBICIN],> 100
16,O=C1c2ccccc2C(=O)c2c(O)ccc(O)c21 [QUINIZARIN],> 100
17,O=C1c2ccc(O)cc2C(=O)c2c1ccc(O)c2O,12
18,O=C(O)c1ccc2oc3ccc(Cl)cc3c(=O)c2c1,12
19,CC(C)=CCc1c(O)cc2oc3cc(O)c(O)c(CC=C(C)C)c3c(=O)c2c1O,10
20,Cc1cc(C(=O)O)cc2c1C(=O)c1ccccc1C2=O,13
21,O=C(O)c1ccc2oc3c(Cl)cccc3c(=O)c2c1,13

# Tested on: not listed separately
# Assay: Elimination half life in Sprague-Dawley rat at 1 mg/kg, po measured up to 8 hrs by LC-MS/MS analysis
# Assay type: ADME, organism-based
# Settings: in vivo, read-out: beta t1/2 (converted)
# Method in brief: as §1
row,SMILES,half-life [min]
1,Cc1cc(C(=O)O)cc2c(=O)c3ccccc3oc12,264
2,O=C(O)c1cc(Cl)c2oc3ccccc3c(=O)c2c1,300

# Tested on: not listed separately
# Assay: Intrinsic clearance in Sprague-Dawley rat liver microsomes at 1 uM preincubated for 5 mins followed by NADPH addition and measured after 30 mins by LC-MS/MS analysis
# Assay type: ADME, Microsome
# Settings: time 35 min, read-out: CLH
# Method in brief: as §3
row,SMILES,CLint scaled at 1 µM [mL/min/kg]
1,Cc1cc(C(=O)O)cc2c(=O)c3ccccc3oc12,35.7
2,O=C(O)c1cc(Cl)c2oc3ccccc3c(=O)c2c1,37.9

# Tested on: not listed separately
# Assay: Total clearance in Sprague-Dawley rat at 1 mg/kg, iv measured up to 8 hrs by LC-MS/MS analysis
# Assay type: ADME, organism-based
# Settings: in vivo
# Method in brief: as §1
row,SMILES,clearance [mL/min/kg]
1,Cc1cc(C(=O)O)cc2c(=O)c3ccccc3oc12,2.22
2,O=C(O)c1cc(Cl)c2oc3ccccc3c(=O)c2c1,1.27

# Tested on: not listed separately
# Assay: Protein binding in Sprague-Dawley rat plasma assessed as unbound fraction at 1 uM measured after 4 hrs by equilibrium dialysis assay
# Assay type: ADME, cell-free
# Settings: not given
# Method in brief: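 Rat plasma spiked at 1 μM, equilibrium dialysis (8K MWCO) against 0.1 M phosphate pH 7.4 for 4 h at 37 °C, 1000 rpm. Unbound fraction = buffer/plasma concentration ratio. At least two technical replicates.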
row,SMILES,"fraction unbound at 4 h, 1 µM"
1,Cc1cc(C(=O)O)cc2c(=O)c3ccccc3oc12,0.0073
2,O=C(O)c1cc(Cl)c2oc3ccccc3c(=O)c2c1,0.017

# Tested on: not listed separately
# Assay: Aqueous solubility of the compound in pH 6.8 JP2 fluid measured after 4 hrs by HPLC-UV analysis
# Assay type: physicochemical
# Settings: not given
# Method in brief: as §2
row,SMILES,solubility at 4 h [µM]
1,Cc1cc(C(=O)O)cc2c(=O)c3ccccc3oc12,> 100
2,O=C(O)c1cc(Cl)c2oc3ccccc3c(=O)c2c1,> 100
